Results from different studies.
Lines come from different studies, so protocols differ.

CCN1CC2(CCN(CCc3cc(F)ccc3F)CC2)O[C@H](C)C1=O
ED50 (thermal pain; rat; intraperitoneal): 1.85 mg/kg

O=c1[nH]c2cc(-c3ccc(Cl)cc3)sc2c(=O)n1O
inhibition (Human betaherpesvirus 5; viral replication, inhibitor; 10 µM, 7 days): 70%

O=C(NCc1ccc(F)cc1)c1nc(Cl)c2cccnc2c1O
EC50 (Human betaherpesvirus 5; viral replication, inhibitor; HFF): 8.3 µM

CO[C@H]1/C=C/O[C@@]2(C)Oc3c(C)c(O)c4c(O)c(c(/C=N/N5CCN(C)CC5)c(O)c4c3C2=O)NC(=O)/C(C)=C\C=C\[C@H](C)[C@H](O)[C@@H](C)[C@@H](O)[C@@H](C)[C@H](OC(C)=O)[C@@H]1C
IC50 (Mycobacterium tuberculosis; microbial growth; ERDMAN): 0.031 µM

Nc1nc(O)c2ncn(COC(CO)CO)c2n1
EC50 (Human betaherpesvirus 5; viral replication, inhibitor; HFF): 1.6 µM

CCCCCCC#Cc1cncc(-c2nnc(SCc3ccc(Cl)cc3)n2C)c1
IC90 (Mycobacterium tuberculosis; microbial growth; ERDMAN): 8.1 µM

Nc1ncnc2c([C@@H]3N[C@H](CO)[C@@H](O)[C@H]3O)c[nH]c12
inhibition (human respiratory syncytial virus; viral replication, inhibitor; MA104; 28.4 µM): 102%

O=c1[nH]c2cc(-c3ccc(Cl)cc3)ccc2c(=O)n1O
inhibition (Human betaherpesvirus 5; viral replication, inhibitor; 10 µM, 7 days): 102%

N.N.[Cl][Pt][Cl]
IC50 (CCD-18Co; cell growth or viability, MTS; 72 h): 64 µM

O=c1[nH]c2sc(-c3ccc(F)cc3)cc2c(=O)n1O
inhibition (Human betaherpesvirus 5; viral replication, inhibitor; 10 µM, 7 days): -12%

COc1ccc2c3c1O[C@H]1C(=O)CC[C@@]4(O)[C@@H](C2)N(C)CC[C@]314
ED50 (thermal pain; rat; intraperitoneal): 2.67 mg/kg

Cc1c(C(=O)O)sc2[nH]c(=O)n(O)c(=O)c12
inhibition (Human betaherpesvirus 5; viral replication, inhibitor; 10 µM, 7 days): 11%

CCOC(=O)C1=C(N)N(c2ccc(C(=O)OCC)cc2)C(O)=C(C#N)C12C(=O)Nc1ccccc12 (stereo not shown)
viability (HepG2; cell growth or viability, MTT; 3.125 µM, 24 h): 74.5%
